Calpain2 inh: blocks pig calpain II enzyme activity; AID 1236; 220,000 compounds, 0.37% hits; inhibition, % at 16 µM; purified calpain II, fluorogenic peptide substrate, 30 min;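 active = inhibition above about 50%, limit read from the data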
Rad51 HR inh: blocks human Rad51 in homologous recombination; hRad51 DNA strand exchange, fluorescence dequenching; 200,000 compounds, 0.085% hits; Q06609; inhibition, % at 10 µM; AID 1385;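 active = inhibition above 40% at the single screening dose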
Target sequence (Q06609 whole entry, looked up): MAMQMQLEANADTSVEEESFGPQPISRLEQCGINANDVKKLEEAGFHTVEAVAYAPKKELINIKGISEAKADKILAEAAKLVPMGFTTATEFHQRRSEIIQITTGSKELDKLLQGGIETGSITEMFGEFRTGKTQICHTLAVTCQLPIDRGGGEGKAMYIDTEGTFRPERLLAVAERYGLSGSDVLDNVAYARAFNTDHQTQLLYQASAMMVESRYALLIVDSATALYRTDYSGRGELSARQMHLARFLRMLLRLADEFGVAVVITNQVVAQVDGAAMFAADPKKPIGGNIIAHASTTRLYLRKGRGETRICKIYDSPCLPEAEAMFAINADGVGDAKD
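Test system: preformed human Rad51 ssDNA filaments. Compound dosing: single dose, 10 µM final compound. Incubation: filaments 15 min 37 °C, then compound 30 min. Technique: FRET fluorescence dequenching, excitation 485 nm, emission 520 nm. Read-out basis: percent inhibition from fluorescence, normalised to plate control and blank means. Benchmarks: plate controls and plate blanks.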
PMI act satM6P: PMI (human) activation, high substrate | coupled PMI enzyme assay, resazurin fluorescence, 20 min; hits give high values; 1 = untreated enzyme, 0 = substrate-free blank | activation factor at 20 µM | 190,000 compounds, 0.34% hits | P34949;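 active = activation factor of 2 or more at 20 µM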
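Technique: Diaphorase-driven resazurin-to-resorufin fluorescence, excitation 544, emission 590 nm | Assay system: Human PMI in coupled enzyme assay | Times: Enzyme reaction with compound 20 min at room temperature | Medium: HEPES-buffered pH 7.4 with magnesium and detergent | Reagent: Mannose-6-phosphate 1.0 mM (near-saturating) plus 0.22 mM NADP+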
Lmaj promast: reduces viability of Leishmania major promastigotes; resazurin fluorescence viability; AID 1063; 200,000 compounds, 9% hits; inhibition, % at 10 µM; in the data active = inhibition above about 50%;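 also: promastigotes grown with compound for 44 hours at 28 °C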
WT yeast gro inh: growth inhibition of WT yeast, mitochondrial fusion screen; mitochondrial fusion phenotypic screen, WT strain; inhibition, % at 10 µM; 190,000 compounds, 2.1% hits; AID 1362; in the data active = inhibition above about 58%; tested in S. cerevisiae
PMI activator: increases human mannose-6-phosphate isomerase activity. P34949. activation factor at 20 µM. purified human PMI, coupled resazurin fluorescence, 20 min; hits give high values; 1 = vehicle control, 0 substrate-free wells. 190,000 compounds, 0.005% hits;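 active = activation factor of 2 or more at 20 µM, relative to plate controls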
Hits are given with their value; i = inactive; nt = no result shown. A selection: hits, their analogues and other compounds. The true share with any hit is near 9.8%.

SMILES | Calpain2 inh | Rad51 HR inh | PMI act satM6P | Lmaj promast | WT yeast gro inh | PMI activator
CCC1CCCCN1S(=O)(=O)c1ccc(C(=O)Nc2nnc(-c3cccs3)o2)cc1 (centres undefined) | i | nt | i | 99 | i | i
CC(=O)c1cc(NC(=O)c2ccccc2)c(=O)oc1C | i | i | 2.1 | i | i | i
O=C(CSCc1nc2ccccc2[nH]1)Nc1ccc2ccccc2c1 | i | i | i | i | i | i
OC(COc1ccc2c(c1)OCO2)CN1CCN(c2ccc(F)cc2)CC1 (centres undefined) | i | i | i | 53 | i | i
CCOC(=O)C1=NN(c2cccc(C)c2)C2(S1)SC(C(C)=O)=C(C)N2c1ccccc1 (centres undefined) | i | i | i | i | 77 | i
O=C(CN(c1cccc(C(F)(F)F)c1)S(=O)(=O)c1ccc(Cl)c([N+](=O)[O-])c1)NCc1ccccc1Cl | i | i | i | 100 | i | i
CCOC(=O)C1=C(C)OC(N)=C(C#N)C1c1cc2ccccc2nc1N1CCCCC1 (centres undefined) | i | i | i | 86 | i | i
CCCc1cc(=O)[nH]c(SCC(=O)c2cc(C)n(-c3c(C)n(C)n(-c4ccccc4)c3=O)c2C)n1 | i | i | i | i | i | i
CC(Sc1ccccc1)C(=O)NN=C1CCCCCC1 (centres undefined) | i | i | i | i | i | i
Fc1ccc(CCNC(=S)Nc2ccc(F)cc2)cc1 | i | i | i | i | i | i
CC1SC(c2ccc(F)cc2)NC1=O (centres undefined) | i | i | i | i | i | i
C=CCOc1ccc(CNCCc2ccc(S(N)(=O)=O)cc2)cc1 | i | i | i | i | i | i
CN1/C(=C\C(=S)NC(=O)c2ccccc2Cl)C(C)(C)c2ccccc21 | i | i | i | i | i | i
O=C(COC(=O)C1=COCCO1)NC1CCCCCCC1 | i | i | i | i | i | i
COc1ccc(S(=O)(=O)N2CCOCC2)cc1NC(=O)CSc1cccc[n+]1[O-] | i | i | nt | nt | nt | nt
Clc1ccc(C(c2nnnn2C2CCCC2)N2CCN(Cc3ccncc3)CC2)cc1 (centres undefined) | i | i | i | 87.5 | i | i
CCCCC(CC)C(=O)NCc1ccc(F)cc1 (centres undefined) | i | i | i | i | i | i
CCOC(=O)Cn1c(=O)oc2cc(S(=O)(=O)Nc3cc(Cl)ccc3OC)ccc21 | i | i | i | i | i | i
CCOC(=O)c1ccc(NC(=S)N(CCCN2CCCC2)Cc2ccco2)cc1 | i | i | i | 80 | i | i
COc1ccccc1N/N=C/c1ccc2c(c1)OCO2 | i | nt | 2.3 | i | i | i
Cc1ccc(Sc2ccc(CN3CCCC3)cc2[N+](=O)[O-])cc1 | i | nt | i | 82 | i | i
Cc1ccc(C(=O)NCC(=O)NCC(=O)OCC(=O)c2ccc(Br)cc2)cc1 | i | i | i | i | i | i
Cc1ccc(-c2nn3c(C)nnc3c3ccccc23)cc1S(=O)(=O)NCCO | i | i | i | i | i | i
Cc1ccc(C(=O)N/C(=C/C=C\c2ccccc2)C(=O)NCc2ccco2)cc1 | i | nt | i | i | i | i
Cc1cccc(OCc2nc(C#N)c(NCc3ccc4c(c3)OCO4)o2)c1 | i | i | i | i | i | i
SMILES | Calpain2 inh | Rad51 HR inh | PMI act satM6P | Lmaj promast | WT yeast gro inh | PMI activator
Cc1cccc(OCCOCCN2CCOCC2)c1C | i | i | i | 88 | i | i
O=C(NCc1ccccc1)c1ccc(C2SCC(=O)N2Cc2ccccc2)cc1 (centres undefined) | i | i | i | 97 | i | i
CC(Oc1ccccc1Cl)C(=O)N1CCOCC1 (centres undefined) | i | i | i | i | i | i
O=C(COc1ccccc1)Nc1ccc(Cl)cc1Cl | i | i | i | i | i | i
O=C1c2cccc3cccc(c23)C(=O)N1Cc1cccnc1 | i | nt | nt | nt | nt | nt
N#C/C(=C\C1CC=CCC1)c1nc2ccccc2[nH]1 (centres undefined) | i | i | i | 95 | i | i
Cc1ccc(C(=O)Nc2ccc3c4c(cccc24)CC3)cc1[N+](=O)[O-] | i | i | i | 60.4 | i | i
COc1cc(SC)ccc1C(=O)NCCOc1ccc(F)cc1 | i | i | i | 57.8 | i | i
COc1ccc(/C=C/C(=O)OCCCN(C)C)cc1 | i | i | i | i | i | i
CC(=O)c1cccc(CN2CCCC(C(=O)c3ccc4c(c3)OCO4)C2)c1 (centres undefined) | i | i | i | 100 | i | i
CC/C(=N/O)C(=O)c1ccc(Br)cc1 | i | i | i | i | i | i

Assay outcomes (PubChem BioAssay)
